# Results reported in article PMC10360043 (FASEB journal : official publication of the Federation of …, 2023).
# Experiments:
# PDI = PDI (Homo sapiens, UniProt P07237); assay: Insulin-based turbidimetric assay, PDI; format: biochemical; details: insulin turbidity assay, 6-point dose curve
# Outline: (§1)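 Recombinant enzymes were purchased. Test compound was tested as a 6-point dilution series with enzyme at 10 μg/mL final (ERp5 at 30 μg/mL), 125 μM bovine recombinant insulin, 2 mM EDTA and 100 mM potassium phosphate. The reaction was started with 0.3 mM DTT, and insulin aggregation turbidity was read every minute for 75 min.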
# ERp5 = biological target: T1, ERp5 (Homo sapiens, UniProt Q15084); assay: Insulin-based turbidimetric assay, ERp5; format: biochemical; details: insulin turbidity assay, 6-point dose curve
# T1 sequence (Q15084 20-440): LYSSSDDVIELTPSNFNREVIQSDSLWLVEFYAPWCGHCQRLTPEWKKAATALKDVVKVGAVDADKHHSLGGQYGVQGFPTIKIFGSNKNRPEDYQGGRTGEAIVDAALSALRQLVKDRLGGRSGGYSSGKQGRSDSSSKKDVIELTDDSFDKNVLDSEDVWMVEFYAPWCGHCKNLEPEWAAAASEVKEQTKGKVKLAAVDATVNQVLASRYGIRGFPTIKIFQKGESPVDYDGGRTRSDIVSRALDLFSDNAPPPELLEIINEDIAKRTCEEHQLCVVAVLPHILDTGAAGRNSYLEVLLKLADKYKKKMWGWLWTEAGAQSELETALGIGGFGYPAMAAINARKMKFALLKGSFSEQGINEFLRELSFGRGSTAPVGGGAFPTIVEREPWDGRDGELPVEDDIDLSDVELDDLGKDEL
# Outline: as §1
# ERp57 = biological target: T2, ERp57 (Homo sapiens, UniProt P30101); assay: Insulin-based turbidimetric assay, ERp57; format: biochemical; details: insulin turbidity assay, 6-point dose curve
# T2 sequence (P30101 25-505): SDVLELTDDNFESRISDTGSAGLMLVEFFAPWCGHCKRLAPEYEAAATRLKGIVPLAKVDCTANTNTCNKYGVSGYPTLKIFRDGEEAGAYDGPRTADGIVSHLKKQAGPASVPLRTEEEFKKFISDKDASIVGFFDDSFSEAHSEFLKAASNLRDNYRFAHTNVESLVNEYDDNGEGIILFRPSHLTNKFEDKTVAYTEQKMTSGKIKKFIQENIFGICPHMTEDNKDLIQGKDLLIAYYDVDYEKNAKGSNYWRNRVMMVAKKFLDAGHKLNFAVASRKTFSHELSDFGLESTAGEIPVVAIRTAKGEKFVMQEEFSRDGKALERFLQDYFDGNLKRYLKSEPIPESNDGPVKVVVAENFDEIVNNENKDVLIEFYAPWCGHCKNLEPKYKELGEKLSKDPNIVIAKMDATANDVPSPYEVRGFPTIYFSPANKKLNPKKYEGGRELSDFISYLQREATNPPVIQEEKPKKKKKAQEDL
# Outline: as §1
# ERp72 = biological target: T3, ERp72 (Homo sapiens, UniProt P13667); assay: Insulin-based turbidimetric assay, ERp72; format: biochemical; details: insulin turbidity assay, 6-point dose curve
# T3 sequence (P13667 21-645): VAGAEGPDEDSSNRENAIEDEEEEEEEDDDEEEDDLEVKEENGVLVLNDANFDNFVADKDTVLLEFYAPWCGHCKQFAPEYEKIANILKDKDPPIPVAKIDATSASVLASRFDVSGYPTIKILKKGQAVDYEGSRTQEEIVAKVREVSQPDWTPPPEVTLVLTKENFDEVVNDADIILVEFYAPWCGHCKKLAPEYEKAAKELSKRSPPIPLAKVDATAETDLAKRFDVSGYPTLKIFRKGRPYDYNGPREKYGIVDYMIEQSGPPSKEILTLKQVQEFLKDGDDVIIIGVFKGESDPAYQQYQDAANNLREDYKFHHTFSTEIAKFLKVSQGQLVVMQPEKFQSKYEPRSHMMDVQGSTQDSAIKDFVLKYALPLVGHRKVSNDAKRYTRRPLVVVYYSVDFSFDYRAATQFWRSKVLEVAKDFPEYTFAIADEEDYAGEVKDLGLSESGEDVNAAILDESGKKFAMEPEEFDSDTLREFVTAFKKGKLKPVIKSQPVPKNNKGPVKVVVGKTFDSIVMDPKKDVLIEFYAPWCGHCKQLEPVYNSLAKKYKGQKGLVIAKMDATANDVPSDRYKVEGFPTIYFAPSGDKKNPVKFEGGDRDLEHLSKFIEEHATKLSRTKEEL
# Outline: as §1
# LTR1 receptor = details: cited from earlier work
# LTR2 receptor = details: cited from earlier work
# OVCAR8 cells = assay: PrestoBlue cell viability, OVCAR8; format: cell-based, human; details: for OVCAR8 cell viability, time course: concentrations and timepoints used in Figure 4A and B
# EGFR = EGFR phosphorylation after EGF stimulation; format: cell-based, human; details: for decrease of EGFR phosphorylation: then EGF, OVCAR8
# Outline: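 OVCAR8 cells, grown to confluence, were serum-starved, exposed to test compound for 1 or 4 h, then stimulated with EGF (100 ng/mL final). Whole-cell extracts were made in M-PER, protein was quantified by Bradford, and samples were run on SDS-PAGE and transferred to PVDF. Blots were blocked in 5% milk/TBS, probed with anti-pEGFR-Y1068 and an HRP secondary in 3% BSA/TBS-0.1% Tween 20. Student's t-test versus the EGF control.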
# [1] = system: PDI, ERp5, ERp57, and ERp72 levels in OVCAR8 cells; assay: Western blot of thiol isomerase levels in OVCAR8 cells; format: cell-based, human; details: 10 μM and 30 μM, 1 hour
# HEK293 cell line = assay: PrestoBlue cell viability, HEK293; format: cell-based; details: Homo sapiens, HEK293, read-out: cell viability IC50
# Outline: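 HEK293 cells were maintained in high-glucose DMEM with 4 mM glutamine and 10% FBS. Cells were plated at 5,000 per well and grown 24 h, then exposed to test compound or vehicle for 2–24 h. PrestoBlue was added for 10–20 min at 37°C, and fluorescence was read (ex 560/em 590 nm). Signal was expressed as percent of control.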
# Gab1 = Gab1 phosphorylation after EGF stimulation; format: cell-based, human
# [2] = system: tissue factor dependent Factor Xa generation; assay: Factor Xa generation assay on OVCAR8 cells; format: cell-based, human; details: 1, 3, 10, and 30 µM, 30 minutes; significant at 10 and 30 µM
# OVCAR8 tumors [3] = assay: OVCAR8 xenograft in NOG mice; format: in vivo; details: 30 mg/kg i.p. daily
# OVCAR8 tumors [4] = assay: OVCAR8 xenograft with cisplatin and gemcitabine; format: in vivo, NOG mice
# CA-125 = assay: Pilot clinical trial, CA-125 in relapsed ovarian cancer; format: in vivo, human
# plasma thiol isomerase = assay: Plasma thiol isomerase activity of patients; format: in vivo, human; details: day 28 versus day 0, 40 mg twice daily
# [5] = Pilot clinical trial, adverse events; format: in vivo, human; details: 40 mg twice daily, four women
# [6] = double the FDA approved dose for asthma; cited from earlier work
# [7] = 40 mg, oral ingestion; cited from earlier work
# PDI, sequence (P07237 18-508): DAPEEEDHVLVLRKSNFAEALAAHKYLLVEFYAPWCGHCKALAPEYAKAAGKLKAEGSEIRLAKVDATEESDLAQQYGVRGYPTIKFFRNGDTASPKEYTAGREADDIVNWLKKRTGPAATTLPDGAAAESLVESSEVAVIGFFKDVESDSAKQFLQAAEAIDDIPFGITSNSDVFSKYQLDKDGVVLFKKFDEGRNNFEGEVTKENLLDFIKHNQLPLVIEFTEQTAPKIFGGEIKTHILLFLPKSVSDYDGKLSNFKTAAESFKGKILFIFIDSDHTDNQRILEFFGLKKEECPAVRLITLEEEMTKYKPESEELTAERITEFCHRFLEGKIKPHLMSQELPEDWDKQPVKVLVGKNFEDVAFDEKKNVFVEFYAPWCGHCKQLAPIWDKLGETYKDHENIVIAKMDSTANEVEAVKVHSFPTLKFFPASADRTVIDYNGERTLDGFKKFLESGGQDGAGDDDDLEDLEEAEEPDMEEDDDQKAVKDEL
compound,measurement,setting,value
CC(C)(O)c1ccccc1CC[C@@H](SCC1(CC(=O)O)CC1)c1cccc(/C=C/c2ccc3ccc(Cl)cc3n2)c1 [montelukast],inhibition of PDI,PDI,inhibited all four thiol isomerases albeit with less potency
same,inhibition of ERp5,ERp5,inhibited all four thiol isomerases albeit with less potency
same,inhibition of ERp57,ERp57,inhibited all four thiol isomerases albeit with less potency
same,inhibition of ERp72,ERp72,inhibited all four thiol isomerases albeit with less potency
same,"potency at inhibiting the LTR1 receptor, times more potent than zafirlukast",LTR1 receptor,2–3 times
same,effects on the LTR2 receptor,LTR2 receptor,minimal effects
PACMA-31,"OVCAR8 cell viability, time course",OVCAR8 cells,minimally altered
same,inhibition of EGFR activation,"EGFR; OVCAR8, Figure 4B",inhibited EFGR activation in a concentration-dependent manner
COc1cc(C(=O)NS(=O)(=O)c2ccccc2C)ccc1Cc1cn(C)c2ccc(NC(=O)OC3CCCC3)cc12 [zafirlukast],inhibition of PDI,PDI,concentration-dependent manner
same,inhibition of ERp5,ERp5,concentration-dependent manner
same,inhibition of ERp57,ERp57,concentration-dependent manner
same,inhibition of ERp72,ERp72,concentration-dependent manner
same,change in thiol isomerase expression,[1],No significant change
same,IC50,"OVCAR8 cells; Homo sapiens, OVCAR-8, read-out: cell viability IC50",12 µM
same,"OVCAR8 cell viability, time course",OVCAR8 cells,minimally altered
same,IC50,HEK293 cell line,> 100 µM
same,decrease of EGFR phosphorylation,"EGFR; 10 μM, 1 hour",18%
same,decrease of EGFR phosphorylation,"EGFR; 10 μM, four hours",39%
same,decrease of EGFR phosphorylation,"EGFR; 30 μM, 1 hour",27%
same,decrease of EGFR phosphorylation,"EGFR; 30 μM, four hours",52%
same,decrease of Gab1 phosphorylation,"Gab1; 10 μM, 1 hour, then EGF, OVCAR8",37%
same,Gab1 phosphorylation decreased to,Gab1; all other time points and concentrations (10 μM 4 hours; 30 μM 1 and 4 hours),≤ 5%
same,Factor Xa generation,[2],dose dependent decrease
same,lung metastasis score (scale 0–4),"OVCAR8 tumors [3]; 32 days, control group 2.5",0.25
same,mean decrease in tumor volume compared to controls,OVCAR8 tumors [3]; day 32,42%
same,mean decrease of tumor volume relative to cisplatin-gemcitabine alone,"OVCAR8 tumors [4]; 30 mg/kg zafirlukast daily added to 5 mg/kg cisplatin and 120 mg/kg gemcitabine weekly, after 4 weeks",38%
same,decrease in tumor volume compared to the vehicle control,"OVCAR8 tumors [4]; zafirlukast plus cisplatin and gemcitabine, end of the study",83%
same,CA-125 response,"CA-125; 40 mg twice daily, four women",None of the women demonstrated a decrease in CA-125
same,mean change in CA-125,"CA-125; following 40 mg twice daily, 0.036 prior to treatment",0.015 U/mL per day
same,mean CA-125 doubling time,"CA-125; following 40 mg twice daily, 29.8 days prior to treatment",85.69 days
same,reduction of plasma thiol isomerase activity,plasma thiol isomerase,three out of four patients
same,grade 3 or higher adverse events,[5],no grade 3 or higher adverse events reported
same,hemorrhage,[5],no cases of hemorrhage reported
same,toxicity considered possibly related to zafirlukast,[5],headache (grade 1)
same,effects on the LTR2 receptor,LTR2 receptor,minimal effects
same,tolerability of the 40 mg dose,[6],well tolerated
same,peak plasma concentration,[7],~ 3 μM
